From ChEMBL document CHEMBL1148368, “Synthesis and antitumor activity of quinonoid derivatives of cannabinoids” (2004)

Legend:
Raji [1] = test: Inhibition of the growth of Raji lymphoma cells at 6.25 ug/ml concentration; type: functional; details: Homo sapiens
Method in brief: (§1)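 Lymphoma cells were suspended in RPMI 1640 with 20% heat-inactivated FCS, 2 mM L-glutamine, penicillin and streptomycin at 37 °C in 5% CO2. Cells were plated at 0.02×10^6 per well with varied quinone concentrations. MTT reduction was measured on day 3. Five replicate wells were used per concentration, in 2–3 repeat experiments. Inhibition is expressed as % versus 0.5% ethanol vehicle wells.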

Jurkat [2] = test: Inhibition of the growth of Jurkat lymphoma cells at 12.5-25.0 ug/ml concentration; type: functional, Homo sapiens; method in brief: as §1
Raji [3] = test: Inhibition of the growth of Raji lymphoma cells at 12.5-25.0 ug/ml concentration; type: functional, Homo sapiens; method in brief: as §1
SNB-19 = test: Concentration of compound required to inhibit the growth of SNB-19 cells; type: functional, cell-based; details: Homo sapiens
Method in brief: (§2)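 Adherent/epithelial cancer cells were grown in RPMI 1640 with 10% heat-inactivated FCS, 2 mM L-glutamine, penicillin and streptomycin at 37 °C in 5% CO2. Cells were seeded at 0.02×10^6 per well with varied quinone concentrations. MTT readout was taken after 3 days. Five replicate wells were used per concentration, in 2–3 repeat experiments. Results are % inhibition versus untreated wells given 0.5% ethanol vehicle.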

Jurkat [4] = test: Inhibition of the growth of Jurkat lymphoma cells at 0.2 ug/ml concentration; type: functional; details: Homo sapiens; method in brief: as §1
Raji [5] = test: Inhibition of the growth of Raji lymphoma cells at 0.2 ug/ml concentration; type: functional; details: Homo sapiens; method in brief: as §1
MCF7 = test: Inhibition of the growth of MCF-7 mammary cancer cells at 3.125 ug/ml concentration; type: functional; details: Homo sapiens; method in brief: as §2
Jurkat [6] = test: Inhibition of the growth of Jurkat lymphoma cells at 1.56 ug/ml concentration; type: functional; details: Homo sapiens; method in brief: as §1
Raji [7] = test: Inhibition of the growth of Raji lymphoma cells at 1.56 ug/ml concentration; type: functional; details: Homo sapiens; method in brief: as §1
HT-29 = test: Inhibition of the growth of HT-29 colon cancer cells at 3.125 ug/ml concentration; type: functional; details: Homo sapiens; method in brief: as §2

CCCCCC1=CC(=O)C2=C(OC(C)(C)c3ccc(C)cc32)C1=O
inhibition at 6.25 µg/mL (Raji [1]): 50% | Inhibition (Jurkat [2]): 50% | Inhibition (Raji [3]): 50%

CCCCCC1=CC(=O)C2=C(OC(C)(C)[C@@H]3CC=C(C)C[C@@H]23)C1=O
Concentration (SNB-19): 100 µg/mL

C=C(C)C1CCC(C)=C[C@H]1C1=C(O)C=C(CCCCC)C(=O)C1=O (stereo not given in full)
inhibition at 0.2 µg/mL (Jurkat [4]): 50% | inhibition at 0.2 µg/mL (Raji [5]): 50% | inhibition at 3.125 µg/mL (MCF7): 50% | inhibition at 1.56 µg/mL (Jurkat [6]): 80% | inhibition at 1.56 µg/mL (Raji [7]): 80% | inhibition at 3.125 µg/mL (HT-29): 50%
